Hits are enriched below; roughly 10% of the tested compounds scored in any of these assays.
PMI activator = activators of human PMI, primary screen, biochemical, fluorescence intensity, near-Km mannose 6-phosphate; purified human PMI, coupled resazurin fluorescence, 20 min; hits give high values; 1 = vehicle control, 0 substrate-free wells; Mannose-6-phosphate isomerase (Homo sapiens), P34949; activation factor at 20 µM; AID 1214, 2008; 190,000 compounds, 0.005% hits;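 active = activation factor of 2 or more at 20 µM, relative to plate controls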
Target sequence (P34949 whole entry, looked up): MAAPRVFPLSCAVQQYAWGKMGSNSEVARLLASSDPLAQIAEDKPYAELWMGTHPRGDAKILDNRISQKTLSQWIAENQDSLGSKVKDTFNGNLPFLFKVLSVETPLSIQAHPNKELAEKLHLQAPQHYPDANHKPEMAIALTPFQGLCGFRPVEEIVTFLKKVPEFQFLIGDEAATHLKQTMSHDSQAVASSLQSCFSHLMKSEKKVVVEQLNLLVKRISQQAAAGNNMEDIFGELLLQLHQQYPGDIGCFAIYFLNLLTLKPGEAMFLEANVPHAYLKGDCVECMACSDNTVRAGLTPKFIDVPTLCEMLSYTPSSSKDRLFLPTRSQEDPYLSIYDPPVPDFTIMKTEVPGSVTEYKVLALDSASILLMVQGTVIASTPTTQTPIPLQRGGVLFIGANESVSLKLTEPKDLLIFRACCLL
PMI act satM6P = human PMI activators, high substrate, primary screen, biochemical, fluorescence intensity, near-saturating mannose 6-phosphate | 190,000 compounds, 0.34% hits | activation factor at 20 µM | coupled PMI enzyme assay, resazurin fluorescence, 20 min; hits give high values; 1 = untreated enzyme, 0 = substrate-free blank | Mannose-6-phosphate isomerase (Homo sapiens), P34949 | AID 1216, 2008;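 active = activation factor of 2 or more at 20 µM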
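Test system: human phosphomannose isomerase with PGI, G6PDH, diaphorase coupling enzymes / Doses: 20 µM compound, 1% DMSO / Times: enzyme reaction with compound 20 min at room temperature / Measured by: Diaphorase-driven resazurin-to-resorufin fluorescence, excitation 544, emission 590 nm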
WT yeast gro inh = growth inhibition of WT strain, primary screen, mitochondrial fusion inhibitor project, WT and mutant strains, chemical genetic | mitochondrial fusion phenotypic screen | inhibition, % at 10 µM | 190,000 compounds, 2.1% hits | AID 1362, 2008; in the data active = inhibition above about 58%; tested in S. cerevisiae
Lmaj promast = Leishmania major promastigote growth inhibition, primary screen; Leishmania major promastigotes, resazurin fluorescence viability; inhibition, % at 10 µM; 200,000 compounds, 9% hits; in the data active = inhibition above about 50%;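 also: promastigotes grown with compound for 44 hours at 28 °C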
Diaph act CS = compounds boosting diaphorase resazurin reduction – biochemical, uHTS, resorufin fluorescence, counter-screen for diaphorase-coupled primary assays, primary screen | Diaphorase/resazurin coupled assay, 16 min; hits give high values; 1 = vehicle wells, 0 = NADH-free wells | activation factor at 20 µM | 190,000 compounds, 0.005% hits | AID 1229, 2008;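 active = diaphorase activity raised at least twofold by the compound at 20 µM; inactive = activation factor below 2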
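test system = bacterial diaphorase enzyme (C. kluyveri) | quantity = enzyme 0.07 U/mL final | reagent = NADH substrate 0.114 mM plus resazurin dye 0.1 mM, final | incubation = 16 min enzyme reaction, ambient temperature | buffer or medium = HEPES pH 7.4 buffer with MgCl2 and Tween 20 | signal = fluorescence of resorufin, 544 nm excitation, 590 nm emission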
* hit, by the source's call.

How did N#Cc1c(Nc2ccccc2)sc(C(=O)C2CC2)c1N do in these assays?
PMI activator: 1; PMI act satM6P: 1.1; WT yeast gro inh: 8; Lmaj promast: -4; Diaph act CS: 1.1

Results for COc1ccc(C2c3[nH]c4ccccc4c3CCN2C(=O)c2cn3ccccc3n2)c(F)c1 (stereo not drawn) ?
PMI activator: 0.8; PMI act satM6P: 0.8; WT yeast gro inh: 36; Lmaj promast: 53*; Diaph act CS: 0.8

What do the screens show for `Cc1cccc(OCc2n(CC(=O)OC3CC(C)CCC3C(C)C)c3ccccc3[n+]2C)c1` (stereo not drawn)?
PMI activator: 0.8; PMI act satM6P: 0.8; WT yeast gro inh: 43; Lmaj promast: 100*; Diaph act CS: 1.2

What do the screens show for `CCCCC(CC)C1OCC(CN2CCCC2)O1` (stereo not drawn)?
PMI activator: 1; PMI act satM6P: 1; WT yeast gro inh: -24; Lmaj promast: 84*; Diaph act CS: 0.9

Results for CS(=O)(=O)c1cccc(NC(=O)C2CC2)c1 ?
PMI activator: 1.1; PMI act satM6P: 1.1; WT yeast gro inh: -3; Lmaj promast: 0; Diaph act CS: 1

Results for O=C(CN(Cc1ccccc1)S(=O)(=O)c1ccc2c(c1)OCCO2)Nc1ccc2c(c1)OCCO2 ?
PMI activator: 0.9; PMI act satM6P: 0.9; WT yeast gro inh: 5; Lmaj promast: 13; Diaph act CS: 0.9

Results for COC(=O)[C@H](C)NC(=O)Nc1ccccc1C(F)(F)F ?
PMI activator: 0.9; PMI act satM6P: 0.9; WT yeast gro inh: -11; Lmaj promast: -10; Diaph act CS: 0.9

How did CC1CCCC2(C1)NC(=S)N(c1ccccc1)N2 (stereo not drawn) do in these assays?
PMI activator: 1.5; PMI act satM6P: 2.7*; WT yeast gro inh: 30; Lmaj promast: 84*; Diaph act CS: 1

What do the screens show for `CCc1cccc(NC(=O)NC(=O)Cn2nnc(C(=O)OC)c2C(=O)OC)c1`?
PMI activator: 0.8; PMI act satM6P: 1; WT yeast gro inh: -3; Lmaj promast: -7; Diaph act CS: 0.9

What do the screens show for `CCCCNC(=S)Nc1ccc([N+](=O)[O-])cc1`?
PMI activator: 1.1; PMI act satM6P: 1.1; WT yeast gro inh: 55; Lmaj promast: 49; Diaph act CS: 0.8

What do the screens show for `CCOC(=O)C1CCCN(CC(O)COc2ccc(OC)cc2C(C)(C)C)C1` (stereo not drawn)?
PMI activator: 0.9; PMI act satM6P: 0.9; WT yeast gro inh: -2; Lmaj promast: 40; Diaph act CS: 0.8

How did S=C1NC2(CCCCC2)NN1c1ccccc1 do in these assays?
PMI activator: 1.8; PMI act satM6P: 2.9*; WT yeast gro inh: 44; Lmaj promast: 81*; Diaph act CS: 1

Results for N/C(=N\OC(=O)CSc1ccccc1)c1cccc([N+](=O)[O-])c1 ?
PMI activator: 0.8; PMI act satM6P: 0.9; WT yeast gro inh: 35; Lmaj promast: 81*; Diaph act CS: 0.8

What do the screens show for `c1ccc(NCc2nc3ccccc3n2CCOc2ccccc2)cc1`?
PMI activator: 0.9; PMI act satM6P: 0.9; WT yeast gro inh: 77*; Lmaj promast: 13; Diaph act CS: 0.9

How did Cc1cc(N/N=C2/CCCc3ccccc32)nc2ccccc12 do in these assays?
PMI activator: 0.9; PMI act satM6P: 0.9; WT yeast gro inh: 68; Lmaj promast: 90*; Diaph act CS: 0.9

How did CC(C)c1ccc(-c2nc(N3CCCCC3)[nH]c(=O)c2C#N)cc1 do in these assays?
PMI activator: 1; PMI act satM6P: 0.8; WT yeast gro inh: 1; Lmaj promast: 32; Diaph act CS: 0.9

What do the screens show for `CCOC(=O)CNC(=O)CSc1nccn1Cc1ccco1`?
PMI activator: 0.9; PMI act satM6P: 0.9; WT yeast gro inh: 2; Lmaj promast: -3; Diaph act CS: 0.9

What do the screens show for `O=C(/C=C/c1ccc2c(c1)OCO2)N1CCN(c2ccc(Cl)cc2)CC1`?
PMI activator: 1.1; PMI act satM6P: 1; WT yeast gro inh: -3; Lmaj promast: 8; Diaph act CS: 1.1

Results for O=c1ccc(NS(=O)(=O)c2ccccc2Cl)cn1Cc1ccc(Cl)c(Cl)c1 ?
PMI activator: 1.3; PMI act satM6P: 0.8; WT yeast gro inh: 7; Lmaj promast: -4; Diaph act CS: 0.9

How did COc1cc(CNC(C)(C)CO)cc(Br)c1OCc1ccccc1 do in these assays?
PMI activator: 1; PMI act satM6P: 0.9; WT yeast gro inh: -8; Lmaj promast: 80*; Diaph act CS: 1

What do the screens show for `Cc1cc(-c2nnc3n2N=C(c2ccc(-c4ccccc4)cc2)CS3)n[nH]1`?
PMI activator: 0.8; PMI act satM6P: 1; WT yeast gro inh: 17; Lmaj promast: 66*; Diaph act CS: 0.9

What do the screens show for `CC1(C(=O)NCc2cccnc2)CCC(=O)N1Cc1cccs1` (stereo not drawn)?
PMI activator: 0.9; PMI act satM6P: 0.9; WT yeast gro inh: 10; Lmaj promast: -6; Diaph act CS: 0.8

Results for O=C(CSc1nc2ccccc2n1CCc1ccccc1)c1ccc(O)c(O)c1 ?
PMI activator: 1.1; PMI act satM6P: 1.6; WT yeast gro inh: 19; Lmaj promast: -5; Diaph act CS: 0.4

Results for O=C(COc1ccc(-c2ccccc2)cc1)N1CCN(S(=O)(=O)Cc2ccccc2)CC1 ?
PMI activator: 0.9; PMI act satM6P: 0.9; WT yeast gro inh: -4; Lmaj promast: -3; Diaph act CS: 0.9

How did COc1ccc(Nc2ccc(N3C(=O)CC(C)C3=O)cc2[N+](=O)[O-])cc1OC (stereo not drawn) do in these assays?
PMI activator: 0.9; PMI act satM6P: 0.7; WT yeast gro inh: 7; Lmaj promast: -7; Diaph act CS: 0.9

How did CCn1c(SCC(=O)Nc2ccc(N3CCOCC3)cc2)nnc1-c1ccc(OC)cc1 do in these assays?
PMI activator: 1; PMI act satM6P: 1.1; WT yeast gro inh: 17; Lmaj promast: 0; Diaph act CS: 1

How did CCOC(=O)c1c(NC(NC(=O)C(C)C)C(Cl)(Cl)Cl)sc2c1CCC2 (stereo not drawn) do in these assays?
PMI activator: 0.9; PMI act satM6P: 0.9; WT yeast gro inh: 66*; Lmaj promast: 86*; Diaph act CS: 0.8

Results for N=c1n(CC(=O)c2ccc([N+](=O)[O-])cc2)c2ccccc2n1Cc1ccccc1 ?
PMI activator: 1.1; PMI act satM6P: 1.3; WT yeast gro inh: 15; Lmaj promast: 99*; Diaph act CS: 0.9
